Test results reported in ChEMBL document CHEMBL3526153, “Metabolism of gambogic acid in rats: a rare intestinal metabolic pathway responsible for its final disposition” (Drug Metab Dispos, 2011).
Values belong to the compound of their own block, whether it stands above or below them.

Legend:
[1] = Retention time of the compound in Sprague-Dawley rat bile treated with gambogic acid at 4 mg/kg, iv measured over 24 hrs by LC-DAD-MS/MS analysis; assay type: ADME, organism-based; design: dose 4 mg/kg, route intravenous; conditions: in vivo
Method in brief: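 SD rats, n=4, bile-duct cannulated under chloral hydrate and allowed 1 h recovery. GA 4 mg/kg i.v.; bile collected on ice, pooled 0–24 h. C18 LC-DAD-MS/MS at 0.25 mL/min with acetonitrile gradient (38% to 80%) in 10 mM ammonium acetate, 40 °C, negative ESI.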

[2] = Drug level in rat liver microsomes assessed as CYP450-mediated compound formation treated with gambogic acid at 50 uM preincubated for 10 mins followed by NADPH addition measured after 1 hr by LC-DAD-MS/MS analysis; assay type: ADME
Method in brief: (§1)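 GA 50 µM with rat liver microsomes 1.0 mg/mL in 0.1 M PBS pH 7.4, pre-incubated 10 min at 37 °C. Started with NADPH (6.0 mM final) and run 1 h at 37 °C. Controls lacked NADPH or microsomes; duplicate. Stopped with ice-cold acetonitrile, centrifuged, supernatant dried and reconstituted. Isocratic LC (65% acetonitrile), negative-ion ESI MS/MS.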

[3] = Drug level in Sprague-Dawley rat feces treated with gambogic acid at 4 mg/kg, iv measured over 24 hrs by LC-DAD-MS/MS analysis; assay type: ADME, organism-based; design: dose 4 mg/kg, route intravenous; conditions: in vivo
Method in brief: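 SD rats (250 ± 20 g), n=4, given GA 4 mg/kg i.v. via tail vein in 2 mL; feces pooled 0–24 h and stored at −20 °C. Feces (0.6 g) homogenized in 50% acetonitrile, sonicated, centrifuged, filtered, then ethyl acetate extraction. Analysed by C18 LC-DAD-MS/MS (gradient 38–80% acetonitrile, 10 mM ammonium acetate, 40 °C), negative ESI.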

Liver microsome [4] = experiment: Drug level in rat liver microsomes treated with gambogic acid at 50 uM preincubated for 10 mins followed by UDPGA addition measured after 2 hrs by LC-MS/MS analysis; assay type: ADME
Method in brief: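 Rat liver microsomes 1.0 mg/mL pretreated with alamethicin 50 μg/mg protein. GA 50 μM, saccharic acid-1,4-lactone 6 mM, in 0.05 M Tris-HCl pH 7.4. Preincubated 10 min at 37 °C, started with UDPGA (6.0 mM final), run 2 h at 37 °C, duplicate. Quenched with ice-cold acetonitrile. LC-MS/MS in negative ESI with acetonitrile gradient 50–95%.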

Plasma [5] = experiment: Drug level in Sprague-Dawley rat plasma at 4 mg/kg, iv measured over 4 hrs by LC-DAD-MS/MS analysis; assay type: ADME, organism-based; design: dose 4 mg/kg, route intravenous; conditions: in vivo
Method in brief: (§2)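 Six SD rats dosed 4 mg/kg GA i.v. via tail vein. Tail-vein blood taken before and 0.033–4 h post-dose into heparinized tubes, centrifuged 3000 × g 10 min at 4 °C, and plasma pooled 0–4 h. 1 mL extracted with 4 mL ethyl acetate, dried under N2 at 40 °C, reconstituted. Isocratic C18 LC (68% acetonitrile), negative-ion ESI MS/MS.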

[6] = Drug level in Sprague-Dawley rat feces at 4 mg/kg, iv measured over 24 hrs by LC-MS/MS analysis; assay type: ADME, organism-based; design: dose 4 mg/kg, route intravenous; conditions: in vivo
Method in brief: (§3)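 SD rats (250 ± 20 g), 4 mg/kg GA injection given i.v. via tail vein in 2 mL; feces from four rats pooled 0–24 h, stored -20 °C. Feces (0.6 g) homogenized in acetonitrile-water 50:50, sonicated, centrifuged, filtered, then extracted with ethyl acetate, dried under N2 at 40 °C, reconstituted in mobile phase. Gradient C18 LC, negative-ion ESI MS/MS.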

[7] = Drug excretion in Sprague-Dawley rat feces at 2 mg/kg, iv measured within 48 hrs; assay type: ADME, organism-based; design: dose 2 mg/kg, route intravenous; conditions: read-out: Drug excretion
[8] = Drug metabolism in Sprague-Dawley rat gut assessed as formation of 10-beta sulfonic gambogic acid at 4 mg/kg, iv; assay type: ADME, organism-based; design: dose 4 mg/kg, route intravenous; conditions: in vivo
[9] = Drug metabolism in Sprague-Dawley rat feces assessed as formation of 9,10-epoxyl-gambogic acid at 4 mg/kg, iv measured over 24 hrs by LC-DAD-MS/MS analysis; assay type: ADME, organism-based; design: dose 4 mg/kg, route intravenous; conditions: in vivo; method in brief: as §3
[10] = Drug metabolism in intestine (unknown origin) assessed as 10-beta sulfonic gambogic acid formation; assay type: ADME, tissue-based
Method in brief: (§4)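 Intestinal contents from undosed rats homogenized in 5 mL water, spiked with 100 µL of 1.0 mg/mL GA, incubated at 37 °C about 24 h, in duplicate. 1 mL extracted with ethyl acetate. LC-MS/MS in negative ESI with SIM at m/z 709.3.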

[11] = Drug metabolism in rat liver microsomes assessed as CYP450-mediated 9,10-epoxyl-gambogic acid formation at 50 uM preincubated for 10 mins followed by NADPH addition measured after 1 hr by LC-DAD-MS/MS analysis; assay type: ADME; method in brief: as §1
Liver microsome [12] = experiment: Drug metabolism in rat liver microsomes assessed as 9,10-epoxyl-gambogic acid formation at 50 uM preincubated for 10 mins by LC-MS/MS analysis in absence of NADPH; assay type: ADME; method in brief: as §1
[13] = Drug level in Sprague-Dawley rat urine at 4 mg/kg, iv measured over 24 hrs by LC-DAD-MS/MS analysis; assay type: ADME, organism-based; design: dose 4 mg/kg, route intravenous; conditions: in vivo
Method in brief: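 Urine collected from four SD rats and pooled 0–24 h after 4 mg/kg GA i.v. via tail vein; stored -20 °C until LC-MS/MS analysis (negative-ion ESI).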

Liver microsome [14] = experiment: Drug metabolism in rat liver microsomes assessed as glucuronidation product formation at 50 uM preincubated for 10 mins followed by UDPGA addition for 2 hrs measured 1 hr post beta-glucuronidase treatment by LC-MS/MS analysis; assay type: ADME
Method in brief: (§5)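 Dried UDPGA microsomal incubate reconstituted in 0.1 M Tris pH 6.8. For enzymatic hydrolysis, about 830 units β-glucuronidase, 37 °C for 1 h; control without enzyme. For alkaline hydrolysis, with or without 0.5 M NaOH (10 µL), 2 h at room temperature, then neutralized with acetic acid to about pH 7. Analyzed by LC-MS/MS.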

[15] = Drug metabolism in Sprague-Dawley rat feces assessed as 10-OHGA formation at 4 mg/kg, iv measured over 24 hrs by LC-DAD-MS/MS analysis; assay type: ADME, organism-based; design: dose 4 mg/kg, route intravenous; conditions: in vivo; method in brief: as §3
[16] = Drug metabolism in Sprague-Dawley rat feces assessed as formation of glucuronidation product at 4 mg/kg, iv measured over 24 hrs by LC-DAD-MS/MS analysis; assay type: ADME, organism-based; design: dose 4 mg/kg, route intravenous; conditions: in vivo; method in brief: as §3
Plasma [17] = experiment: Drug metabolism in Sprague-Dawley rat plasma assessed as 10-OHGA formation at 4 mg/kg, iv measured over 4 hrs by LC-DAD-MS/MS analysis; assay type: ADME, organism-based; design: dose 4 mg/kg, route intravenous; conditions: in vivo; method in brief: as §2
Liver microsome [18] = experiment: Drug metabolism in rat liver microsomes assessed as glucuronidation product formation at 50 uM preincubated for 10 mins followed by UDPGA addition for 2 hrs measured 2 hrs post NaOH treatment by LC-MS/MS analysis; assay type: ADME; method in brief: as §5
[19] = Drug metabolism in Sprague-Dawley rat bile assessed as 10-alpha sulfonic gambogic acid formation of at 4 mg/kg, iv measured over 24 hrs by LC-DAD-MS/MS analysis; assay type: ADME, organism-based; design: dose 4 mg/kg, route intravenous; conditions: in vivo
Method in brief: (§6)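 Four SD rats bile-duct cannulated under chloral hydrate anesthesia, allowed 1 h recovery, pre-dose bile taken. Dosed 4 mg/kg GA i.v. Bile collected on ice and pooled 0–24 h, stored -20 °C. Gradient C18 LC (acetonitrile/10 mM ammonium acetate), 40 °C column, negative-ion ESI MS/MS.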

[20] = Drug metabolism in intestine (unknown origin) assessed as 10-alpha sulfonic gambogic acid formation; assay type: ADME, tissue-based; method in brief: as §4
[21] = Drug metabolism in Sprague-Dawley rat bile assessed as formation of 10-beta sulfonic gambogic acid at 4 mg/kg, iv measured over 24 hrs by LC-DAD-MS/MS analysis; assay type: ADME, organism-based; design: dose 4 mg/kg, route intravenous; conditions: in vivo; method in brief: as §6
[22] = Drug metabolism in rat liver microsomes assessed as SULT-mediated sulfonation; assay type: ADME
Liver microsome [23] = experiment: Drug metabolism in rat liver microsomes assessed as glucuronidation product formation at 50 uM preincubated for 10 mins followed by UDPGA addition measured after 2 hrs by LC-MS/MS analysis; assay type: ADME
Method in brief: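 GA 50 µM with alamethicin-treated rat liver microsomes 1.0 mg/mL and saccharic acid-1,4-lactone 6 mM in 0.05 M Tris-HCl pH 7.4, pre-incubated 10 min at 37 °C. Started with UDPGA (6.0 mM) and run 2 h at 37 °C. Controls lacked UDPGA or microsomes; duplicate. Acetonitrile quench, gradient LC, negative-ion ESI MS/MS.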

[24] = Retention time of the compound in Sprague-Dawley rat bile at 4 mg/kg, iv measured over 24 hrs by LC-DAD-MS/MS analysis; assay type: ADME, organism-based; design: dose 4 mg/kg, route intravenous; conditions: in vivo; method in brief: as §6
[25] = Drug metabolism in rat liver microsomes assessed as CYP450-mediated 10-OHGA formation at 50 uM preincubated for 10 mins followed by NADPH addition measured after 1 hr by LC-DAD-MS/MS analysis; assay type: ADME; method in brief: as §1
[26] = Drug metabolism in Sprague-Dawley rat gut assessed as formation of 10-alpha sulfonic gambogic acid at 4 mg/kg, iv; assay type: ADME, organism-based; design: dose 4 mg/kg, route intravenous; conditions: in vivo

Retention_time [1]: 40.3 min
SMILES: CC(C)=CCC[C@]1(C)C=Cc2c(O)c3c(c(CC=C(C)C)c2O1)O[C@]12C(=C[C@@H]4C[C@H]1C(C)(C)O[C@@]2(C/C=C(/C)C(=O)O[C@@H]1O[C@H](CO)[C@@H](O)[C@H](O)[C@H]1O)C4=O)C3=O

SMILES: CC(C)=CCC[C@]1(C)C=Cc2c(O)c3c(c(CC=C(C)C)c2O1)O[C@]12[C@H]4C[C@H](C(=O)[C@]1(C/C=C(/C)C(=O)O)OC4(C)C)C1OC12C3=O (stereo not given in full)
Drug metabolism [2]: metabolite_detected | Drug metabolism [3]: metabolite_detected | Retention_time [1]: 43.8 min

Retention_time [1]: 39 min
SMILES: CC(C)=CCC[C@]1(C)C=Cc2c(O)c3c(c(CC=C(C)C)c2O1)O[C@]12[C@H]4C[C@H](C(=O)[C@]1(C/C=C(/C)C(=O)O[C@@H]1O[C@H](CO)[C@@H](O)[C@H](O)[C@H]1O)OC4(C)C)C1OC12C3=O (stereo not given in full)

Drug metabolism [3]: metabolite_detected | Drug metabolism (Liver microsome [4]): metabolite_detected | Retention_time [1]: 23.6 min
SMILES: CC(C)=CCC[C@]1(C)C=Cc2c(O)c3c(c(CC=C(C)C)c2O1)O[C@]12C(=C[C@@H]4C[C@H]1C(C)(C)O[C@@]2(C/C=C(/C)C(=O)O[C@@H]1O[C@H](C(=O)O)[C@@H](O)[C@H](O)[C@H]1O)C4=O)C3=O

SMILES: CC(C)=CCC[C@]1(C)C=Cc2c(O)c3c(c(CC=C(C)C)c2O1)O[C@]12C(=C[C@@H]4C[C@H]1C(C)(C)O[C@@]2(C/C=C(/C)C(=O)O)C4=O)C3=O [GAMBOGIC ACID]
Drug uptake (Plasma [5]): Active | Drug uptake [6]: Active | dose excreted at 48 h [7]: 1.04% | Drug metabolism [8]: metabolite_detected | Drug metabolism [9]: metabolite_detected | Drug metabolism [10]: metabolite_detected | Drug metabolism [11]: metabolite_detected | Drug metabolism (Liver microsome [12]): metabolite_not_detected | Drug uptake [13]: Not Active | Drug metabolism (Liver microsome [14]): metabolite_not_detected | Drug metabolism [15]: metabolite_detected | Drug metabolism [16]: metabolite_detected | Drug metabolism (Plasma [17]): metabolite_detected | Drug metabolism (Liver microsome [18]): metabolite_not_detected | Drug metabolism [19]: metabolite_not_detected | Drug metabolism [20]: metabolite_detected | Drug metabolism [21]: metabolite_not_detected | Drug metabolism [22]: metabolite_not_detected | Drug metabolism (Liver microsome [23]): metabolite_detected | Retention_time [24]: 44.8 min | Drug metabolism [25]: metabolite_detected | Drug metabolism [26]: metabolite_detected
